ChEMBL document CHEMBL3244174, “Synthesis and biological activity of some new furan quaternary salts” (J Med Chem, 1977)

Key:
[1] = system: Trichophyton mentagrophytes; assay: Antifungal activity against Trichophyton mentagrophytes A-280 USPHS assessed as growth inhibition by agar dilution method; assay type: functional
Salmonella typhi = assay: Antibacterial activity against Salmonella typhi 115 assessed as growth inhibition after 24 hrs by dilution tube method; assay type: functional, Salmonella enterica subsp. enterica serovar Typhi; conditions: Salmonella enterica, 115, 24 h
Procedure, shortened: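 Dilution tube method in Tryptone Soya Broth; MIC (μg/ml) taken as highest dilution preventing visible growth; duplicates at every concentration; nitrofurantoin reference run under same conditions.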

Trichophyton rubrum = assay: Antifungal activity against Trichophyton rubrum 252 CSTM assessed as growth inhibition by agar dilution method; assay type: functional
Nannizzia gypsea = assay: Antifungal activity against Microsporum gypseum 153 CSTM assessed as growth inhibition by agar dilution method; assay type: functional
Enterococcus faecalis = assay: Antibacterial activity against Streptococcus faecalis ATCC 10541 assessed as growth inhibition after 24 hrs by dilution tube method; assay type: functional; conditions: ATCC 10541, 24 h
Procedure, shortened: (§1)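 Broth tube dilution in Tryptone Soya Broth, duplicate tubes at each concentration. MIC (μg/ml) was the highest dilution preventing visible growth. Nitrofurantoin run under the same conditions.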

[2] = system: Mycobacterium tuberculosis; assay: Antibacterial activity against Mycobacterium tuberculosis H37Rv assessed as growth inhibition by serial dilution method; assay type: functional
Procedure, shortened: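 M. tuberculosis H37Rv maintained on Lowenstein–Jensen medium; tested in Youman's medium by serial dilution.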

Microsporum canis = assay: Antifungal activity against Microsporum canis VM-200 USPHS assessed as growth inhibition by agar dilution method; assay type: functional
Candida albicans = assay: Antifungal activity against Candida albicans SKF 2270 assessed as growth inhibition by agar dilution method; assay type: functional
Cryptococcus neoformans = assay: Antifungal activity against Cryptococcus neoformans 103 assessed as growth inhibition by agar dilution method; assay type: functional
Staphylococcus aureus = assay: Antibacterial activity against Staphylococcus aureus ATCC 6538 assessed as growth inhibition after 24 hrs by dilution tube method; assay type: functional; conditions: ATCC 6538, 24 h; procedure, shortened: as §1
[3] = system: Agrobacterium tumefaciens; assay: Antibacterial activity against Agrobacterium tumefaciens NRRL B-36 assessed as growth inhibition after 24 hrs by dilution tube method; assay type: functional; conditions: NRRL B-36, 24 h; procedure, shortened: as §1
Histoplasma capsulatum = assay: Antifungal activity against Histoplasma capsulatum RNSH Hi-70 1/2 assessed as growth inhibition by agar dilution method; assay type: functional
Pseudomonas aeruginosa = assay: Antibacterial activity against Pseudomonas aeruginosa ATCC 10145 assessed as growth inhibition after 24 hrs by dilution tube method; assay type: functional; conditions: ATCC 10145, 24 h; procedure, shortened: as §1
Escherichia coli = assay: Antibacterial activity against Escherichia coli 114 assessed as growth inhibition after 24 hrs by dilution tube method; assay type: functional; conditions: Escherichia coli, 114, 24 h; procedure, shortened: as §1
Klebsiella pneumoniae = assay: Antibacterial activity against Klebsiella pneumoniae ATCC 10031 assessed as growth inhibition after 24 hrs by dilution tube method; assay type: functional; conditions: ATCC 10031, 24 h; procedure, shortened: as §1

C[N+](C)(CCCCCCCCOc1c(Br)cc(Br)cc1Br)Cc1ccc(Br)o1.[Br-]
MIC [1]: > 200 µg/mL | MIC (Salmonella typhi): > 200 µg/mL | MIC (Trichophyton rubrum): > 200 µg/mL | MIC (Nannizzia gypsea): > 200 µg/mL | MIC (Enterococcus faecalis): 4 µg/mL | MIC [2]: 50 µg/mL | MIC (Microsporum canis): > 200 µg/mL | MIC (Candida albicans): > 200 µg/mL | MIC (Cryptococcus neoformans): 4 µg/mL | MIC (Staphylococcus aureus): 3 µg/mL | MIC [3]: 7.5 µg/mL | MIC (Histoplasma capsulatum): > 200 µg/mL | MIC (Pseudomonas aeruginosa): 2 µg/mL | MIC (Escherichia coli): > 200 µg/mL | MIC (Klebsiella pneumoniae): 4 µg/mL

Cc1cc(OCCCC[N+](C)(C)Cc2ccco2)c(C(C)C)cc1Cl.[Br-]
MIC [1]: > 200 µg/mL | MIC (Salmonella typhi): > 200 µg/mL | MIC (Trichophyton rubrum): > 200 µg/mL | MIC (Nannizzia gypsea): > 200 µg/mL | MIC (Enterococcus faecalis): 25 µg/mL | MIC [2]: 10 µg/mL | MIC (Microsporum canis): > 200 µg/mL | MIC (Candida albicans): 100 µg/mL | MIC (Cryptococcus neoformans): 25 µg/mL | MIC (Staphylococcus aureus): 25 µg/mL | MIC [3]: 25 µg/mL | MIC (Histoplasma capsulatum): > 200 µg/mL | MIC (Pseudomonas aeruginosa): 7.5 µg/mL | MIC (Escherichia coli): > 200 µg/mL | MIC (Klebsiella pneumoniae): 10 µg/mL

C[N+](C)(CCCCOc1c(Br)cc(Br)cc1Br)Cc1ccc([N+](=O)[O-])o1.[Br-]
MIC [1]: > 200 µg/mL | MIC (Salmonella typhi): > 200 µg/mL | MIC (Trichophyton rubrum): > 200 µg/mL | MIC (Nannizzia gypsea): > 200 µg/mL | MIC (Enterococcus faecalis): 50 µg/mL | MIC [2]: 25 µg/mL | MIC (Microsporum canis): > 200 µg/mL | MIC (Candida albicans): > 200 µg/mL | MIC (Cryptococcus neoformans): 50 µg/mL | MIC (Staphylococcus aureus): 25 µg/mL | MIC [3]: 50 µg/mL | MIC (Histoplasma capsulatum): 50 µg/mL | MIC (Pseudomonas aeruginosa): 8 µg/mL | MIC (Escherichia coli): > 200 µg/mL | MIC (Klebsiella pneumoniae): 10 µg/mL

Cc1cc(OCC[N+](C)(C)Cc2ccc([N+](=O)[O-])o2)c(C(C)C)cc1Cl.Cc1ccc(S(=O)(=O)[O-])cc1
MIC [1]: > 200 µg/mL | MIC (Salmonella typhi): > 200 µg/mL | MIC (Trichophyton rubrum): > 200 µg/mL | MIC (Nannizzia gypsea): > 200 µg/mL | MIC (Enterococcus faecalis): 200 µg/mL | MIC [2]: 50 µg/mL | MIC (Microsporum canis): > 200 µg/mL | MIC (Candida albicans): > 200 µg/mL | MIC (Cryptococcus neoformans): 100 µg/mL | MIC (Staphylococcus aureus): 100 µg/mL | MIC [3]: 100 µg/mL | MIC (Histoplasma capsulatum): > 200 µg/mL | MIC (Pseudomonas aeruginosa): 25 µg/mL | MIC (Escherichia coli): > 200 µg/mL | MIC (Klebsiella pneumoniae): 25 µg/mL

Cc1cc(OCCCCCCC[N+](C)(C)Cc2ccc(Br)o2)c(C(C)C)cc1Cl.[Br-]
MIC [1]: > 200 µg/mL | MIC (Salmonella typhi): > 200 µg/mL | MIC (Trichophyton rubrum): > 200 µg/mL | MIC (Nannizzia gypsea): > 200 µg/mL | MIC (Enterococcus faecalis): 7.5 µg/mL | MIC [2]: 7.5 µg/mL | MIC (Microsporum canis): > 200 µg/mL | MIC (Candida albicans): 50 µg/mL | MIC (Cryptococcus neoformans): 25 µg/mL | MIC (Staphylococcus aureus): 10 µg/mL | MIC [3]: 7.5 µg/mL | MIC (Histoplasma capsulatum): > 200 µg/mL | MIC (Pseudomonas aeruginosa): 3 µg/mL | MIC (Escherichia coli): > 200 µg/mL | MIC (Klebsiella pneumoniae): 7.5 µg/mL

Cc1cc(OCCC[N+](C)(C)Cc2ccc([N+](=O)[O-])o2)c(C(C)C)cc1Cl.[Br-]
MIC [1]: > 200 µg/mL | MIC (Salmonella typhi): 100 µg/mL | MIC (Trichophyton rubrum): > 200 µg/mL | MIC (Nannizzia gypsea): > 200 µg/mL | MIC (Enterococcus faecalis): 25 µg/mL | MIC [2]: > 200 µg/mL | MIC (Microsporum canis): > 200 µg/mL | MIC (Candida albicans): > 200 µg/mL | MIC (Cryptococcus neoformans): > 200 µg/mL | MIC (Staphylococcus aureus): 25 µg/mL | MIC [3]: 25 µg/mL | MIC (Histoplasma capsulatum): > 200 µg/mL | MIC (Pseudomonas aeruginosa): 2 µg/mL | MIC (Escherichia coli): > 200 µg/mL | MIC (Klebsiella pneumoniae): 5 µg/mL

C[N+](C)(CCCOc1c(Br)cc(Br)cc1Br)Cc1ccc([N+](=O)[O-])o1.[Br-]
MIC [1]: > 200 µg/mL | MIC (Salmonella typhi): > 200 µg/mL | MIC (Trichophyton rubrum): > 200 µg/mL | MIC (Nannizzia gypsea): > 200 µg/mL | MIC (Enterococcus faecalis): 200 µg/mL | MIC [2]: 50 µg/mL | MIC (Microsporum canis): > 200 µg/mL | MIC (Candida albicans): > 200 µg/mL | MIC (Cryptococcus neoformans): 200 µg/mL | MIC (Staphylococcus aureus): 50 µg/mL | MIC [3]: 100 µg/mL | MIC (Histoplasma capsulatum): 200 µg/mL | MIC (Pseudomonas aeruginosa): 25 µg/mL | MIC (Escherichia coli): > 200 µg/mL | MIC (Klebsiella pneumoniae): 25 µg/mL

Cc1cc(OCCCCCCCCCCCC[N+](C)(C)Cc2ccc(Br)o2)c(C(C)C)cc1Cl.Cc1ccc(S(=O)(=O)[O-])cc1
MIC [1]: > 200 µg/mL | MIC (Salmonella typhi): > 200 µg/mL | MIC (Trichophyton rubrum): > 200 µg/mL | MIC (Nannizzia gypsea): > 200 µg/mL | MIC (Enterococcus faecalis): > 200 µg/mL | MIC [2]: 200 µg/mL | MIC (Microsporum canis): > 200 µg/mL | MIC (Candida albicans): > 200 µg/mL | MIC (Cryptococcus neoformans): > 200 µg/mL | MIC (Staphylococcus aureus): 200 µg/mL | MIC [3]: > 200 µg/mL | MIC (Histoplasma capsulatum): > 200 µg/mL | MIC (Pseudomonas aeruginosa): 50 µg/mL | MIC (Escherichia coli): > 200 µg/mL | MIC (Klebsiella pneumoniae): 200 µg/mL
